Measured values gathered from unrelated publications.
Compare with care: the assays were run in different laboratories.
Target: Serine/threonine-protein kinase WNK2 (WNK2, Homo sapiens, UniProt Q9Y3S1)

Nc1ncc2c(n1)-c1c([nH]c3ccc(C#CC4CC4)cc13)CCCC2  remaining binding (binding; competition with immobilised ligand; 1 µM): 100%
C=CC(=O)N1CCC(C(=O)NCC(=O)N2CCN(c3nc(-c4cnc(N)nc4C(F)F)nc(N4CCOCC4)n3)CC2)CC1  remaining binding (binding; competition with immobilised ligand; 1 µM): 92%
C[C@@H]1CCN(c2nccc(-c3cnn4ncccc34)n2)C1  remaining binding (binding; 1 µM): 100%
COc1ccc2c(c1)O[C@@H](c1ccc(OC)c(OC)c1)C[C@H]2NC(=O)C1(c2ccc3c(c2)OC(F)(F)O3)CC1  remaining binding (cell-free assay; competition with immobilised ligand; 1 µM): 84%
FC(F)(F)Oc1cccc(-c2cnc3ccc(-c4ccncc4)nn23)c1  remaining binding (binding; competition with immobilised ligand; 5 µM): 86%
N[C@@H]1CCN(c2nccc(-c3cnn4ncccc34)n2)C1  remaining binding (binding; 1 µM): 95%
CCC(=N\O)/C(C)=C/c1ccc(F)cc1  remaining binding (cell-free assay; competition with immobilised ligand; 1 µM): 80%
O=C(c1ccc(Nc2nccc(-c3cc4ccccc4s3)n2)cc1)N1CCC(N2CCCC2)CC1  remaining binding (binding; competition with immobilised ligand; 1 µM): 87%
Cc1cnn2ncc(-c3ccnc(N(C)C)n3)c2c1  remaining binding (binding; 1 µM): 100%
CNCc1ccccc1-c1csc([C@H](C)Nc2nc(C)nc3cc(OC)c(OC)cc23)c1  remaining binding (cell-free assay; competition with immobilised ligand; 1 µM): 99%
CN(C)c1nccc(-c2cnc3ncccn23)n1  remaining binding (binding; 1 µM): 94%
O=C(Nc1c[nH]nc1C(=O)NC1CCNCC1)c1cc(F)cc(F)c1  remaining binding (binding; competition with immobilised ligand; 1 µM): 100%
Cc1c(NC(=O)c2cc(C(N)=O)nc3cc(F)ccc23)c(C(F)(F)F)nn1Cc1ccc(C(C)(C)C)cc1  remaining binding (cell-free assay; competition with immobilised ligand; 1 µM): 100%
COc1cnc(Nc2cccc(S(N)(=O)=O)c2)nc1N1CCN(c2ccccc2)CC1  remaining binding (binding; competition with immobilised ligand; 1 µM): 35%
O=C(NCCCN1CCOCC1)c1ccc(Nc2ncc(Cl)c(-c3ccc(Cl)s3)n2)cc1  remaining binding (binding; competition with immobilised ligand; 1 µM): 92%
CNC(=O)Nc1ccc2c(c1)CC[C@@]21OC(=O)N(CC(=O)N(Cc2ccc(F)cc2)[C@@H](C)C(F)(F)F)C1=O  remaining binding (cell-free assay; competition with immobilised ligand; 1 µM): 100%
F[C@@H]1CCN(c2nccc(-c3cnn4ncccc34)n2)C1  remaining binding (binding; 1 µM): 100%
Cc1c[nH]c2nccc(Oc3c(F)cc(Nc4cc(Cl)nc(N)n4)cc3F)c12  remaining binding (cell-free assay; competition with immobilised ligand; 0.1 µM): 96%
COc1ccnn2ncc(-c3ccnc(N(C)C)n3)c12  remaining binding (binding; 1 µM): 100%
O=C(c1ccc(Nc2ncc(Cl)c(-c3ccc(Cl)s3)n2)cc1)N1CCC(N2CCCC2)CC1  remaining binding (binding; competition with immobilised ligand; 1 µM): 88%
